The inhibition is how much of the control response was suppressed. The term IC50 denotes the concentration that gives 50% inhibition.

Series [1] addresses T1, Tyrosine-protein phosphatase non-receptor type 1 (Homo sapiens) (UniProt P18031).
T1 sequence (whole entry): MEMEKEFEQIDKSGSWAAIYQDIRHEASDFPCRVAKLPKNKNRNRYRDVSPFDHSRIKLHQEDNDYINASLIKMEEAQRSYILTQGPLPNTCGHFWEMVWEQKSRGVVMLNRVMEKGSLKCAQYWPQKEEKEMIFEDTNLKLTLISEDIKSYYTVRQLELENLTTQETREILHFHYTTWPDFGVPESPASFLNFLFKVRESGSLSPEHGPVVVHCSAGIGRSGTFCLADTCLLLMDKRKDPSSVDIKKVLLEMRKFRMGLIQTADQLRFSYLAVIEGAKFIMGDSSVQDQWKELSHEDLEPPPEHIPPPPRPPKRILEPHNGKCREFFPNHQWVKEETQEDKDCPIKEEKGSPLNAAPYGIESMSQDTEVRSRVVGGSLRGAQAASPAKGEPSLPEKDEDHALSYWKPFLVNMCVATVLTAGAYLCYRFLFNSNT
As to the kind of experiment: Inhibition of recombinant human PTP1B at 10 uM by malachite green assay relative to control. The procedure, abridged: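 Human recombinant PTP1B incubated with test compound at 10 µM; DMSO as control. Colorimetric, non-radioactive assay detecting free phosphate released, read with Biomol red phosphate reagent (malachite green basis). Percent inhibition is calculated against control activity without inhibitor, taken as 100%, from three independent sets of experiments.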

Series [2] has as its target T2, Tyrosine-protein phosphatase non-receptor type 1 (Homo sapiens, UniProt P18031).
T2 sequence (P18031 whole entry): T1 sequence (whole entry)
In words: Inhibition of recombinant human PTP1B by malachite green assay. The essentials:
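Human recombinant PTP1B; compounds giving around 50% inhibition at 10 µM are retested at six concentrations. Free phosphate released is detected colorimetrically with Biomol red (malachite green).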

Series [3] relates to Danio rerio. As to the kind of experiment: Toxicity in zebra fish embryo assessed as oedema at 10 uM after 24 to 72 hrs by visible light microscopy. Conditions: zebrafish, in vivo. The class given is organism-based. The procedure, abridged:
(§1)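 Wild-type Indian zebrafish strain kept at 28 °C, 14:10 h light/dark. Embryos from natural mating raised 24 h in E3 medium, dechorionated at 24 hpf with 500 µg/ml Pronase K for 10 min. Six embryos per well exposed to compound at 10 µM final in 0.1% DMSO for 24, 48 and 72 h. Controls received 0.1% DMSO. Embryos scored under visible light microscopy at intervals.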

The species named for series [4] is Danio rerio. In words: Toxicity in zebra fish embryo assessed as developmental delay at 10 uM after 24 to 72 hrs by visible light microscopy. The class given is organism-based. Conditions: zebrafish, in vivo. The procedure, abridged:
as §1

The species named for series [5] is Danio rerio. As to the kind of experiment: Toxicity in zebra fish embryo assessed as death at 10 uM after 24 to 72 hrs by visible light microscopy. The class given is organism-based. The conditions noted are these: zebrafish, in vivo. The essentials:
as §1

The species entered for series [6] is Danio rerio. As to the kind of experiment: Toxicity in zebra fish embryo assessed as deformation at 10 uM after 24 to 72 hrs by visible light microscopy. The conditions noted are these: zebrafish, in vivo. The class given is organism-based. The essentials:
as §1

As for `Cc1ccc(C(=O)O)cc1NC(=O)CSc1nnc(-c2ccc(O)cc2)o1`, the inhibition in series [1] amounted to 47%. In addition, in series [2], the half-inhibitory concentration (IC50) is 10.3 µM.

With `Cc1ccc(C(=O)O)cc1NC(=O)CSc1nnc(-c2ccc(Cl)cc2Cl)o1`, the inhibition in series [1] stood at 43.3%.

Take `Cc1ccc(C(=O)O)cc1NC(=O)CSc1nc2ccccc2[nH]1`: the inhibition in series [1] was determined as 47.8%. For the same molecule, the IC50 in series [2] was determined as 15.2 µM.

`Cc1ccc(-c2nnc(SCC(=O)Nc3cc(C(=O)O)ccc3C)o2)cc1`: the inhibition in series [1] worked out at 51.5%. Also, the IC50 in series [2] is 8.9 µM.

Consider `Cc1ccc(C(=O)O)cc1NC(=O)CSc1nc2cc([N+](=O)[O-])ccc2[nH]1`, for which the inhibition in series [1] came to 26.9%.

For the molecule `Cc1ccc(C(=O)O)cc1NC(=O)CSc1nnc(-c2cccc(Cl)c2Cl)o1`, in series [1], the inhibition came out at 29.9%.

As to `Cc1ccc(C(=O)O)cc1NC(=O)CSc1nnc(-c2ccccc2Cl)o1`, the inhibition in series [1] came to 27.5%.

Consider `Cc1ccc(C(=O)O)cc1NC(=O)CSc1nnc(-c2ccccc2O)o1`, for which, in series [1], the inhibition amounted to 38.8%.

Regarding `COc1ccc2[nH]c(SCC(=O)Nc3cc(C(=O)O)ccc3C)nc2c1`, in series [1], the inhibition worked out at 57.5%. Besides, the Activity entry in the series with Danio rerio [3], in the series filed under Danio rerio [4], in the series listed under Danio rerio [5] and in the series listed under Danio rerio [6] was “Non-toxic” throughout. For the same molecule, the IC50 in series [2] came to 8.2 µM.

Take `COc1cc(-c2nnc(SCC(=O)Nc3cc(C(=O)O)ccc3C)o2)cc(OC)c1OC`: in series [1], the inhibition worked out at 50.7%. Further, in series [2], the IC50 is 9.7 µM.

In the case of `Cc1ccc(C(=O)O)cc1NC(=O)CSc1nc2ccccc2o1`, in series [1], the inhibition came to 32.8%.

As for `Cc1ccc(C(=O)O)cc1NC(=O)CSc1nc2ccccc2s1`, the inhibition in series [1] stood at 57.5%. In addition, the IC50 in series [2] worked out at 8.5 µM.
